Results reported in ChEMBL document CHEMBL1157698, “Enhancing the intestinal absorption of molecules containing the polar guanidino functionality: a double-targeted prodrug approach” (J Med Chem, 2010).

T1: Serine hydrolase BPHL (Homo sapiens) (UniProt Q86WA6)
T1 sequence (whole entry): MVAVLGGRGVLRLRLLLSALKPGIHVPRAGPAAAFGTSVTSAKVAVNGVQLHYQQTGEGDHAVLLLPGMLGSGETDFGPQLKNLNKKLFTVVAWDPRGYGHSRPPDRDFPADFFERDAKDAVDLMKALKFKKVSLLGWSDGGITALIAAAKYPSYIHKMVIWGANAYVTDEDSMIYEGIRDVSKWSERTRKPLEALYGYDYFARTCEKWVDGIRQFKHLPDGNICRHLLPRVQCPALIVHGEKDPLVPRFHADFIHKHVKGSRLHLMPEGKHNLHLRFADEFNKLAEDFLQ

T2: Solute carrier family 15 member 1 (Homo sapiens, UniProt P46059)
T2 sequence (P46059 whole entry): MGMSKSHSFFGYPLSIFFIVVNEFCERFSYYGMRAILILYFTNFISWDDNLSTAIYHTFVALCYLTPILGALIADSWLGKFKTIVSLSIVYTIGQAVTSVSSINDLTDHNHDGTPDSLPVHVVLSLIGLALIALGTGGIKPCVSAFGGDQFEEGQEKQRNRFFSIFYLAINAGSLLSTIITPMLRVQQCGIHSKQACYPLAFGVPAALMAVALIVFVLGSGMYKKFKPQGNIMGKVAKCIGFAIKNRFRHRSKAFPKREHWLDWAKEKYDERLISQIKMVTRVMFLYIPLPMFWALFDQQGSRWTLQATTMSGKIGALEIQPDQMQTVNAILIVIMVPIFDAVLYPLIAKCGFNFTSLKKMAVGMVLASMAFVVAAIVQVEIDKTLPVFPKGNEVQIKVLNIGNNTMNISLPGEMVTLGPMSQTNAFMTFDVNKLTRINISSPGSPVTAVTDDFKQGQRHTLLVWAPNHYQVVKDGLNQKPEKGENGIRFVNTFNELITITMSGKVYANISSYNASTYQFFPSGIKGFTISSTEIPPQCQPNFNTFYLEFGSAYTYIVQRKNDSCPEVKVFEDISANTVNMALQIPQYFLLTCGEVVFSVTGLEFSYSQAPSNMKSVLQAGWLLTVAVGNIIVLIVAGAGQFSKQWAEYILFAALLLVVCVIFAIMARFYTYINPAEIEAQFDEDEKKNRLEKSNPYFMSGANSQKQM


Legend:
[1] = target: T1, Serine hydrolase BPHL (Homo sapiens); assay: Ratio of Kcat to Km of human recombinant VACVase assessed as hydrolysis
In short: (§1)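 Recombinant human VACVase expressed in and purified from E. coli, stored at −80 °C, protein measured by Bio-Rad DC assay against BSA. Run in 50 mM HEPES pH 7.4 at 37 °C with 5 min buffer preincubation, enzyme added, then substrate to start. Michaelis-Menten fit; kcat = Vmax/[enzyme]0 using 28.83 kDa mass, active protein normalized to valacyclovir specific activity. Triplicate.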

[2] = Stability in apical side in human Caco-2 cells at 120 mins by permeability study; format: ADME, cell-based; details: read-out: Stability
[3] = Stability in human HeLa cells after 60 mins; format: ADME, cell-based; details: read-out: Stability
In short: (§2)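 HeLa cells, with or without hPEPT1 adenovirus infection 3 days before assay, after 5 days' growth. Preincubated 15 min in pH 6.0 MES uptake buffer, then given 1 mM compound for 60 min at 37 °C. Cells washed in ice-cold DPBS, sonicated, TFA-precipitated (final 7%), supernatant read by HPLC and normalized to protein (nmol/mg). Donor solution stability by HPLC. Triplicate, mean ± SEM.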

HeLa [4] = assay: Drug uptake in human HeLa cells expressing hPEPT1 after 60 mins; format: ADME, cell-based; details: 1 h; in short: as §2
HeLa [5] = assay: Stability in human HeLa cell homogenate assessed as half life of hydrolysis; format: ADME, cell-based
In short: (§3)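 Homogenates from HeLa or Caco-2 cells: NaCl-washed, collected in 10 mM phosphate pH 7.4, sonicated on ice, spun 10,000 rpm 10 min at 4 °C; supernatant adjusted to 500 μg/mL protein. Compound added from 200 mM DMSO stock at 37 °C.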

HeLa [6] = assay: Drug uptake in human HeLa cells after 60 mins; format: ADME, cell-based; details: 1 h; in short: as §2
[7] = Chemical stability assessed as half life of hydrolysis in pH 7.4 buffer; format: physicochemical; details: for t1/2: buffer
In short: (§4)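 Hydrolysis at 37 °C in pH 6.0 uptake buffer (140 mM NaCl, 5.4 mM KCl, 1.8 mM CaCl2, 0.8 mM MgSO4, 5 mM glucose, 25 mM MES) or 10 mM phosphate pH 7.4. Compound added from 200 mM DMSO stock. […] Triplicate, mean ± SEM.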

[8] = target: T2, Solute carrier family 15 member 1; assay: Inhibition of human PEPT1-mediated [3H]Gly-Sar uptake in human HeLa cells; format: cell-based
In short: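 HeLa cells grown 5 days, infected with hPEPT1 adenovirus 3 days before assay, washed in pH 6.0 MES uptake buffer. Incubated 30 min at 37 °C with 10 μM Gly-Sar (0.1 μM [3H]) plus test compound at 0.05–5 mM. Cells washed ice-cold, lysed in 0.1% SDS, scintillation counted. IC50 by nonlinear fit; n=4.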

Caco-2 [9] = assay: Stability in human Caco-2 cell homogenate assessed as half life of hydrolysis; format: ADME, Colon; in short: as §3
[10] = Chemical stability in pH 6 buffer after 2 hrs; format: physicochemical; details: pH 6, 2 h; in short: as §4
[11] = Stability in human HeLa cells expressing hPEPT1 after 60 mins; format: ADME, cell-based; details: read-out: Stability; in short: as §2
hPEPT1 = assay: Drug uptake in human HeLa cells expressing hPEPT1 after 60 mins relative ro control; format: ADME, cell-based; in short: as §2
HeLa [12] = assay: Stability in human HeLa cell homogenate after 2 hrs; format: ADME, cell-based; in short: as §3
Caco-2 [13] = assay: Stability in human Caco-2 cell homogenate after 2 hrs; format: ADME, cell-based; details: caco-2, 2 h; in short: as §3
[14] = Chemical stability in pH 7.4 buffer after 2 hrs; format: physicochemical; details: pH 7.4, 2 h; in short: as §4
[15] = substrate: CC(C)[C@H](N)C(=O)OCCOCn1cnc2c(=O)nc(N)[nH]c21; assay: (§5) Activity of human recombinant VACVase assessed as hydrolysis measured per ug of protein; in short: as §1
[16] = substrate: CC[C@H](C)[C@H](N)C(=O)OCc1cccc(NC(=N)N)c1; assay: as §5; in short: as §1
[17] = substrate: N=C(N)Nc1cccc(COC(=O)[C@@H](N)Cc2ccccc2)c1; assay: as §5; in short: as §1
[18] = substrate: CC(C)[C@H](N)C(=O)OCc1cccc(NC(=N)N)c1; assay: as §5; in short: as §1
[19] = substrate: CC(C)[C@H](N)C(=O)OCCOCn1cnc2c(=O)nc(N)[nH]c21; assay: (§6) Activity of human recombinant VACVase assessed as hydrolysis; in short: as §1
[20] = substrate: CC[C@H](C)[C@H](N)C(=O)OCc1cccc(NC(=N)N)c1; assay: as §6; in short: as §1
[21] = substrate: N=C(N)Nc1cccc(COC(=O)[C@@H](N)Cc2ccccc2)c1; assay: as §6; in short: as §1
[22] = substrate: CC(C)[C@H](N)C(=O)OCc1cccc(NC(=N)N)c1; assay: as §6; in short: as §1

Row | Molecule | Ratio [1] [mM⁻¹ s⁻¹] | remaining at 2 h [2] [%] | remaining at 1 h [3] [%] | Drug uptake (HeLa [4]) [nmol/mg] | t1/2 (HeLa [5]) [h] | Drug uptake (HeLa [6]) [nmol/mg] | IC50 [8] [µM] | t1/2 (Caco-2 [9]) [h] | Stability [10] | remaining at 1 h [11] [%] | t1/2 [7] [h] | uptake ratio at 1 h (hPEPT1) | further results
1 | CC(C)[C@H](N)C(=O)OCCOCn1cnc2c(=O)nc(N)[nH]c21 | 850 |  |  |  |  |  |  |  |  |  |  |  | 
2 | CC(C)[C@@H](N)C(=O)OCc1cccc(NC(=N)N)c1 |  | 98.8 |  |  |  |  |  |  |  |  |  |  | 
3 | CC(C)[C@H](N)C(=O)OCCOCn1cnc2c(=O)[nH]c(N)nc21 [VALACYCLOVIR] |  | 94.7 | 99.2 | 5.5 | 2.37 | < 0.2 | 1420 | 0.522 | Stable | 96.8 |  |  | half-life ([7]; pH 7.4 buffer): 8.23 h
4 | CC[C@H](C)[C@H](N)C(=O)OCc1cccc(N=C(N)N)c1 |  | 96.6 | 99 | 27.7 | 2.287 | < 2 | 630 | 0.993 | Stable | 98.7 | 11.75 | > 13 | 
5 | N=C(N)Nc1cccc(COC(=O)[C@@H](N)Cc2ccccc2)c1 | 1660 |  |  |  |  |  |  |  |  |  |  |  | 
6 | CC(C)[C@H](N)C(=O)OCc1cccc(NC(=N)N)c1 | 3370 | 86.5 | 98 | 50.2 | 0.338 | < 2 | 650 | 0.08 | Stable | 96.9 | 8.227 | > 25 | 
7 | N=C(N)Nc1cccc(CO)c1 [[3-(hydroxymethyl)phenyl]guanidine] |  |  |  | 5.5 |  | 3.8 | > 3000 |  | Stable |  |  | 1.4 | Stability (HeLa [12]): Stable; Stability (Caco-2 [13]): Stable; Stability [14]: Stable
8 | NC(N)=Nc1cccc(COC(=O)[C@@H](N)Cc2ccccc2)c1 |  | 3.9 | 87.2 | 14.8 | < 0.083 | 1.7 | 2330 | < 0.017 | Stable | 83.8 | 4.363 | 8.8 | 
9 | CC[C@H](C)[C@H](N)C(=O)OCc1cccc(NC(=N)N)c1 | 1580 |  |  |  |  |  |  |  |  |  |  |  | 
10 | Serine hydrolase BPHL (Homo sapiens), Q86WA6 (protein) MVAVLGGRGVLRLRLLLSALKPGIHVPRAGPAAAFGTSVTSAKVAVNGVQLHYQQTGEGDHAVLLLPGMLGSGETDFGPQLKNLNKKLFTVVAWDPRGYGHSRPPDRDFPADFFERDAKDAVDLMKALKFKKVSLLGWSDGGITALIAAAKYPSYIHKMVIWGANAYVTDEDSMIYEGIRDVSKWSERTRKPLEALYGYDYFARTCEKWVDGIRQFKHLPDGNICRHLLPRVQCPALIVHGEKDPLVPRFHADFIHKHVKGSRLHLMPEGKHNLHLRFADEFNKLAEDFLQ |  |  |  |  |  |  |  |  |  |  |  |  | Vmax [15]: 120 nmol/min; Vmax [16]: 30 nmol/min/µg; Vmax [17]: 718 nmol/min/µg; Vmax [18]: 321 nmol/min/µg; Km [19]: 68 µM; kcat [19]: 58 s⁻¹; Km [20]: 9 µM; kcat [20]: 14 s⁻¹; Km [21]: 207 µM; kcat [21]: 345 s⁻¹; Km [22]: 46 µM; kcat [22]: 154 s⁻¹
